Measurements of several laboratories.
Cell line: HepG2
Observed: cell growth or viability

SMILES	assay	conditions	IC50
CCOc1nc(-c2cccc(O)c2)cc(-c2cc3ccccc3nc2N2CCOCC2)c1C#N	MTT	72 h	0.132 µM
Cc1nc(Nc2ncc(C(=O)Nc3c(C)cccc3Cl)s2)cc(N2CCN(CCO)CC2)n1	MTT	24 h	60.8 µM
O=C(C=Cc1ccccc1)Nc1cc(-c2ccnc(N3CCC(O)CC3)c2)ccn1	MTT	72 h	0.111 µM
Cc1ccc(-c2cc(-c3ccc(Cl)c(F)c3)c3c(=O)[nH]c(=O)[nH]c3n2)cc1	MTT	48 h	15.7 µM
CN(C)c1cc(NC(=O)c2ccccc2)c(O)c2c1C[C@H]1C[C@H]3[C@H](N(C)C)C(O)=C(C(N)=O)C(=O)[C@@]3(O)C(O)=C1C2=O	ATP luminescence	72 h	21.3 µg/mL
Cc1ccc(-c2cc(-c3c(Cl)cccc3Cl)c3c(=O)n(C)c(=O)n(C)c3n2)cc1	MTT	48 h	7.49 µM
COc1ccc2[nH]c(C(=O)Nc3nc(CC(=O)NO)cs3)cc2c1	MTT	24 h	13.3 µM
COc1ccc(-c2cc(-c3c(OC)cccc3OC)c3c(=O)n(C)c(=O)n(C)c3n2)cc1	MTT	48 h	10.5 µM
CN(C)c1cc(NC(=O)CCc2cccnc2)c(O)c2c1C[C@H]1C[C@H]3[C@H](N(C)C)C(O)=C(C(N)=O)C(=O)[C@@]3(O)C(O)=C1C2=O	ATP luminescence	72 h	> 200 µg/mL
COc1nc(NCc2cn(-c3ccc(C(=O)Nc4ccc(C(F)(F)F)cc4)cc3)nn2)nc(OC)n1	MTT	72 h	0.0651 µM
COc1ccc(-c2cc(-c3c(OC)cccc3OC)c3c(=O)[nH]c(=O)[nH]c3n2)cc1	MTT	48 h	36.5 µM
Clc1ccc(-c2nnc(Nc3ccc(C4=NNC(c5ccc(Cl)cc5)C4)cc3)c3ccccc23)cc1 (stereo not shown)	MTT	72 h	0.8 µM
CN(C)c1cc(NC(=O)CNC(C)(C)C)c(O)c2c1C[C@H]1C[C@H]3[C@H](N(C)C)C(O)=C(C(N)=O)C(=O)[C@@]3(O)C(O)=C1C2=O	ATP luminescence	72 h	> 200 µg/mL
CCCOc1nc(-c2cccc(O)c2)cc(-c2cc3cc(Cl)ccc3nc2N2CCOCC2)c1C#N	MTT	72 h	0.084 µM
Cc1ccc(-c2cc(-c3ccc(N(C)C)cc3)c3c(=O)[nH]c(=O)[nH]c3n2)cc1	MTT	48 h	12.1 µM
CN(C)c1cc(NC(=O)Cc2ccccn2)c(O)c2c1C[C@H]1C[C@H]3[C@H](N(C)C)C(O)=C(C(N)=O)C(=O)[C@@]3(O)C(O)=C1C2=O	ATP luminescence	72 h	> 200 µg/mL
